From ChEMBL document CHEMBL3813598, “Development of hydroxy-based sphingosine kinase inhibitors and anti-inflammation in dextran sodium sulfate induced colitis in mice” (Bioorg Med Chem, 2016)
Active and inactive are the calls of the source. The rule behind the calls is not given here.

Tests used:
[1] = target: T1, Sphingosine kinase 2 (Homo sapiens, UniProt Q9NRA0); assay: Inhibition of GST-tagged full length human recombinant SPHK2 expressed in baculovirus using sphingosine as substrate preincubated for 10 mins measured after 1 hr by ADP-quest assay
T1 sequence (Q9NRA0 whole entry): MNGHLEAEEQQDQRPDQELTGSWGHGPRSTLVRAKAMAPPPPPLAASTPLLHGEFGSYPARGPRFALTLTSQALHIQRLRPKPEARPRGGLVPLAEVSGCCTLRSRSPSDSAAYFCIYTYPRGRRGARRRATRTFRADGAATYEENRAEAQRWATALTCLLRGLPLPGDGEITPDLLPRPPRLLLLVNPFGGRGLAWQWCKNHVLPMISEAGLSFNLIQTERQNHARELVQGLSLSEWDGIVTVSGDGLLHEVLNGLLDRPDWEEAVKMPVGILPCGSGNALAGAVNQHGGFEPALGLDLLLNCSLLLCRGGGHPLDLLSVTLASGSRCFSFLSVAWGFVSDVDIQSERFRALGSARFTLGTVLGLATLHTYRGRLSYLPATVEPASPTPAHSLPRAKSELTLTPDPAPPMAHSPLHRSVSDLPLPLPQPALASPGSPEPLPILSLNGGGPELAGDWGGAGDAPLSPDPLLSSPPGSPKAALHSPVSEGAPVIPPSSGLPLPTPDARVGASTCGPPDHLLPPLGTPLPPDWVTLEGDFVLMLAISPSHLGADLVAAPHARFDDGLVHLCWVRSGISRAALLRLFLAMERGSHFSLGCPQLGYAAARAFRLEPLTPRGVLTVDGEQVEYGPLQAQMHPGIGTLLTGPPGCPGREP
Outline: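 Human recombinant SphK1 or SphK2 with sphingosine substrate and ATP, tested in 384-well format. Enzyme was preincubated with compound for 10 min, then the reaction ran at 28 °C for 1 h. ADP Quest reagents A and B were added for 30 min at room temperature. Fluorescence was read at Ex 530/Em 590 nm. Values are mean of n = 3 in triplicate.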

[2] = target: T2, Sphingosine kinase 1 (Homo sapiens, UniProt Q9NYA1); assay: Inhibition of GST-tagged full length human recombinant SPHK1 expressed in baculovirus using sphingosine as substrate preincubated for 10 mins measured after 1 hr by ADP-quest assay
T2 sequence (Q9NYA1 whole entry): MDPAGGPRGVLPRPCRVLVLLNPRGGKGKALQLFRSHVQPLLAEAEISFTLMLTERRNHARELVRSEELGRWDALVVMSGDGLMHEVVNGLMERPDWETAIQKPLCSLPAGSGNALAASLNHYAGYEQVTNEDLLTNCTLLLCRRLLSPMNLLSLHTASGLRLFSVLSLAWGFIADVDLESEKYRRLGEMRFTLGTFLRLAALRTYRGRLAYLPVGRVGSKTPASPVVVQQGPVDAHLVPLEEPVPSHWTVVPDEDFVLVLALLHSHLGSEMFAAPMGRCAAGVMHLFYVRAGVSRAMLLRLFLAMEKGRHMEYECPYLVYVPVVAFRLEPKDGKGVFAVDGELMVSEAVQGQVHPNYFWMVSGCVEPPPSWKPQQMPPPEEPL

[3] = system: Mus musculus; assay: Antiinflammatory activity in DSS- induced C57BL/6 mouse colon colitis model assessed as inhibition of COX2 expression at 50 mg/kg, ig after 24 hrs by hematoxylin staining based assay; assay type: functional, organism-based
Outline: (§1)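 Colons come from the same DSS model, fixed in 10% buffered formalin for at least 24 h. Paraffin sections were deparaffinized. Antigen was retrieved in 10 mM sodium citrate with 0.1% Tween 20 at 100 °C for 20 min. Primary antibody was applied in PBS with 5% BSA and 10% goat serum, then HRP polymer at room temperature for 30 min. Detection was DAB with hematoxylin counterstain. IL-6 and COX-2 positive labeling was counted automatically. Mean ± SD.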

[4] = system: Mus musculus; assay: Antiinflammatory activity in DSS- induced C57BL/6 mouse colitis model assessed as body weight at 50 mg/kg, ig after 10 days (reference value: 15.69 +/- 0.65 g); assay type: functional
Outline: (§2)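 Female C57BL/6 mice, 6–8 weeks, randomized into five groups. Colitis induced by 2.5% w/v DSS in drinking water for 5 days, then 5 days of normal water. Test agent given ip at 5 or 10 mg/kg, or 5-ASA ig at 50 mg/kg, until study end. Controls were water plus vehicle and DSS plus vehicle. Body weight recorded daily; colon length taken at sacrifice on day 10. Mean ± SD, n = 10.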

[5] = system: Mus musculus; assay: Antiinflammatory activity in DSS- induced C57BL/6 mouse colon colitis model assessed as cellular infiltration of mononuclear macrophages/neutrophils at 50 mg/kg, ig after 24 hrs by hematoxylin/eosin staining based assay; assay type: functional, organism-based
Outline: (§3)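 Colitis induced in female C57BL/6 mice as 2.5% DSS in drinking water for 5 days, then 5 days of water. Dosing ip or 5-ASA ig until sacrifice at day 10. Colons fixed in 10% buffered formalin (pH 7.4) for at least 24 h. Sections scored for cellular infiltration, mucosal lesion and crypt damage to give a histologic score.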

[6] = system: Mus musculus; assay: Antiinflammatory activity in DSS- induced C57BL/6 mouse colon colitis model assessed as inhibition of IL6 expression at 50 mg/kg, ig after 24 hrs by hematoxylin staining based assay; assay type: functional, organism-based; outline: as §1
[7] = system: Mus musculus; assay: Antiinflammatory activity in DSS- induced C57BL/6 mouse colon colitis model assessed as mucosal/submucosal lesion at 50 mg/kg, ig after 24 hrs by hematoxylin/eosin staining based assay; assay type: functional, organism-based; outline: as §3
[8] = system: Mus musculus; assay: Antiinflammatory activity in DSS- induced C57BL/6 mouse colitis model assessed as colon length at 50 mg/kg, ig after 10 days (reference value: 45.68 +/- 1.34 mm); assay type: functional; outline: as §2
[9] = system: Mus musculus; assay: Antiinflammatory activity in DSS- induced C57BL/6 mouse colitis model assessed as change in body weight at 50 mg/kg, ig after 7 days; assay type: functional, organism-based; outline: as §2
[10] = system: Mus musculus; assay: Antiinflammatory activity in DSS- induced C57BL/6 mouse colon colitis model assessed as degeneration/necrosis of crypt cells at 50 mg/kg, ig after 24 hrs by hematoxylin/eosin staining based assay; assay type: functional, organism-based; outline: as §3
[11] = target: T1, Sphingosine kinase 2; assay: Inhibition of His-tagged full length human recombinant SPHK2 expressed in baculovirus infected fall armyworm Sf9 cell expression system using sphingosine as substrate by ADP-quest assay
[12] = target: T2, Sphingosine kinase 1; assay: Inhibition of His-tagged full length human recombinant SPHK1 expressed in baculovirus infected fall armyworm Sf9 cell expression system using sphingosine as substrate by ADP-quest assay

SMILES | IC50 [1] [µM] | IC50 [2] [µM] | also measured
O=C(N/N=C/c1cccc(OCc2ccccc2C(F)(F)F)c1)c1ccc(O)c(O)c1 | 13.8 | 15.5 | 
O=C(N/N=C/c1ccc(OCc2ccccc2C(F)(F)F)cc1)c1cc(O)c(O)c(O)c1 | 15.1 | 15 | 
COc1cccc(COc2ccc(/C=N/NC(=O)c3ccc(O)c(O)c3)cc2)c1 | 10.1 | 25.3 | 
COc1cccc(COc2ccc(/C=N/NC(=O)c3cc(O)cc(O)c3)cc2)c1 | > 100 | > 100 | 
Nc1ccc(O)c(C(=O)O)c1 [MESALAMINE] |  |  | inhibition [3]: Active; Activity [4]: 18.32 g; Activity [5]: Active; inhibition [6]: Active; Activity [7]: Active; Activity [8]: 53.4 mm; Activity [9]: inactive; Activity [10]: Active
O=C(N/N=C/c1ccc(OCc2ccccc2C(F)(F)F)cc1)c1cccc(O)c1 | > 100 | > 100 | 
O=C(N/N=C/c1ccc(OCc2ccccc2C(F)(F)F)cc1)c1ccc(O)cc1 | > 100 | > 100 | 
O=C(N/N=C/c1cccc(OCc2ccccc2C(F)(F)F)c1)c1ccc(O)cc1 | > 100 | > 100 | 
O=C(NCc1ccc(O)c(O)c1)C12CC3CC(C1)CC(c1ccc(Cl)cc1)(C3)C2 |  |  | Ki [11]: 4.2 µM; Ki [12]: 3.2 µM
O=C(N/N=C/c1cccc(OCc2ccccc2C(F)(F)F)c1)c1cc(O)cc(O)c1 | > 100 | > 100 | 
COc1ccccc1COc1ccc(/C=N/NC(=O)c2cc(O)c(O)c(O)c2)cc1 | 26.6 | 18.4 | 
O=C(N/N=C/c1cccc(OCc2ccccc2)c1)c1ccc2[nH]cnc2c1 | > 100 | > 100 | 
O=C(N/N=C/c1ccc(OCc2cccc(C(F)(F)F)c2)cc1)c1cc(O)c(O)c(O)c1 | 23.8 | 54.7 | 
N#Cc1ccccc1COc1ccc(/C=N/NC(=O)c2cc(O)c(O)c(O)c2)cc1 | 44.5 | > 100 | 
O=C(N/N=C/c1ccc(OCc2ccccc2C(F)(F)F)cc1)c1ccc(O)c(O)c1 | 11.4 | 16.5 | 
O=C(N/N=C/c1ccc(OCc2ccccc2C(F)(F)F)cc1)c1cc(O)cc(O)c1 | > 100 | > 100 | 
COc1cccc(COc2ccc(/C=N/NC(=O)c3ccc(O)cc3)cc2)c1 | > 100 | > 100 | 
COc1cccc(COc2ccc(/C=N/NC(=O)c3cccc(O)c3)cc2)c1 | > 100 | > 100 | 
COc1cccc(COc2cccc(/C=N/NC(=O)c3cc(O)cc(O)c3)c2)c1 | > 100 | > 100 | 
O=C(N/N=C/c1cccc(OCc2ccccc2C(F)(F)F)c1)c1cc(O)c(O)c(O)c1 | 16.3 | 19.6 | 
COc1cccc(COc2cccc(/C=N/NC(=O)c3ccc(O)c(O)c3)c2)c1 | 4.6 | 5 | 
COc1cccc(COc2cccc(/C=N/NC(=O)c3ccc(O)cc3)c2)c1 | > 100 | > 100 | 
O=C(N/N=C/c1ccc(OCc2ccc(C(F)(F)F)cc2)cc1)c1cc(O)c(O)c(O)c1 | 15.6 | 37.4 | 
COc1cccc(COc2cccc(/C=N/NC(=O)c3cccc(O)c3)c2)c1 | > 100 | > 100 | 
O=C(N/N=C/c1ccc(OCc2ccc3ccccc3c2)cc1)c1cc(O)c(O)c(O)c1 | 30.2 | 20.6 | 
CCCCCCCCCCCCC/C=C/[C@@H](O)[C@H](CO)N(C)C [DIMETHYLSPINGOSINE] | 26.3 |  | 
CC(C)(C)c1ccc(COc2ccc(/C=N/NC(=O)c3cc(O)c(O)c(O)c3)cc2)cc1 | 43.3 | 40.5 | 
O=C(N/N=C/c1cccc(OCc2ccccc2C(F)(F)F)c1)c1cccc(O)c1 | > 100 | > 100 | 

More lines, main results first:

IC50 [1] [µM] | IC50 [2] [µM] | SMILES | also measured
26.3 | 40.2 | O=C(N/N=C/c1cccc(OCc2ccccc2)c1)c1cc(O)c(O)c(O)c1 | 
> 100 | > 100 | COc1ccc(COc2ccc(/C=N/NC(=O)c3cc(O)c(O)c(O)c3)cc2)cc1 | 
22.1 | 16.3 | O=C(N/N=C/c1cccc(OCc2ccc(C(F)(F)F)cc2)c1)c1cc(O)c(O)c(O)c1 | 
> 100 | > 100 | COc1ccc(COc2cccc(/C=N/NC(=O)c3cc(O)c(O)c(O)c3)c2)cc1 | 
68.6 | 45.4 | N#Cc1ccccc1COc1cccc(/C=N/NC(=O)c2cc(O)c(O)c(O)c2)c1 | 
98.9 | > 100 | O=C(N/N=C/c1cccc(OCc2ccccc2F)c1)c1cc(O)c(O)c(O)c1 | 
> 100 | 85.3 | N#Cc1cccc(COc2cccc(/C=N/NC(=O)c3cc(O)c(O)c(O)c3)c2)c1 | 
22.6 | 45.8 | N#Cc1cccc(COc2ccc(/C=N/NC(=O)c3cc(O)c(O)c(O)c3)cc2)c1 | 
40.6 | 31.3 | O=C(N/N=C/c1cccc(OCc2cccc3ccccc23)c1)c1cc(O)c(O)c(O)c1 | 
> 100 | > 100 | O=C(N/N=C/c1cccc(OCc2cccc(F)c2)c1)c1cc(O)c(O)c(O)c1 | 
> 100 | > 100 | O=C(N/N=C/c1cccc(OCc2cccc(C(F)(F)F)c2)c1)c1cc(O)c(O)c(O)c1 | 
65.4 | 45.8 | Cc1ccc(COc2cccc(/C=N/NC(=O)c3cc(O)c(O)c(O)c3)c2)cc1 | 
> 100 | > 100 | O=C(N/N=C/c1cccc(OCc2ccc(F)cc2)c1)c1cc(O)c(O)c(O)c1 | 
19.5 | 20.5 | COc1ccccc1COc1cccc(/C=N/NC(=O)c2cc(O)c(O)c(O)c2)c1 | 
61.2 | > 100 | O=C(N/N=C/c1cccc(OCc2ccc(Cl)cc2)c1)c1cc(O)c(O)c(O)c1 | 
78.7 | 52.1 | Cc1cccc(COc2cccc(/C=N/NC(=O)c3cc(O)c(O)c(O)c3)c2)c1 | 
62.2 | 35.2 | CC(C)(C)c1ccc(COc2cccc(/C=N/NC(=O)c3cc(O)c(O)c(O)c3)c2)cc1 | 
58.8 | 36.8 | O=C(N/N=C/c1cccc(OCc2ccccc2Cl)c1)c1cc(O)c(O)c(O)c1 | 
17.8 | 27.7 | N#Cc1ccc(COc2ccc(/C=N/NC(=O)c3cc(O)c(O)c(O)c3)cc2)cc1 | 
8.7 | 8.57 | COc1cccc(COc2cccc(/C=N/NC(=O)c3cc(O)c(O)c(O)c3)c2)c1 | 
35.1 | 69.4 | N#Cc1ccc(COc2cccc(/C=N/NC(=O)c3cc(O)c(O)c(O)c3)c2)cc1 | 
28.5 | 22 | O=C(N/N=C/c1ccc(OCc2ccccc2)cc1)c1cc(O)c(O)c(O)c1 | 
44.5 | 32.7 | Cc1ccc(COc2ccc(/C=N/NC(=O)c3cc(O)c(O)c(O)c3)cc2)cc1 | 
81.2 | 63.2 | Cc1ccccc1COc1cccc(/C=N/NC(=O)c2cc(O)c(O)c(O)c2)c1 | 
67.4 | > 100 | O=C(N/N=C/c1cccc(OCc2cccc(Cl)c2)c1)c1cc(O)c(O)c(O)c1 | 
